# Paper PMC7909006 (Clinical cancer research : an official journal of the …, 2020)
# Assays:
# [1] = adult patients; cited from earlier work
# [2] = Phase I safety and tolerability: adverse events; type: in vivo
# PBMC = assay: Flow cytometric analysis of PBMC and lymphocyte subset analysis; type: in vivo, human
# Population PK modeling = assay: Population PK modeling; set-up: species or system human; settings: for RP2D based on body weight (population PK): exposure matched to adults receiving 800 mg daily
# Method in brief: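 Nonlinear mixed-effects model: two compartments, sequential zero- and first-order absorption with lag time, linear elimination, and body weight as an allometric covariate on disposition parameters. Final-model estimates were used to simulate doses for ages 6–18 years that match steady-state exposure in adult TGCT patients given 800 mg daily.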
# [3] = Plasma pharmacokinetics, noncompartmental analysis; type: in vivo, human
# Method in brief: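 Oral dosing once daily, BSA-based at 400, 600 or 800 mg/m2, rolling-six escalation. Peripheral blood sampled on C1 day 1 before dosing and at 0.5–24 h after, on day 15 before dosing and at 1–6 h after, and before dosing on day 16. Plasma assayed by validated LC-MS/MS (LLOQ 10 nmol/L). Cmax, Tmax, AUC and CL/F derived by noncompartmental analysis.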
# [4] = non-human primate model, nontumor setting; cited from earlier work
# [5] = adults; cited from earlier work
# [6] = system: recurrent or refractory acute leukemias or solid tumors including NF1 PN; assay: Tumor response; type: in vivo, human
# Method in brief: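 Tumors assessed at baseline (within 14 days before start), then after every even 28-day cycle with the same imaging modality. Criteria were RECIST v1.1 for solid tumors, WHO for brain tumors, and volumetric MRI for NF1 plexiform neurofibromas (baseline, every 4th cycle in year 1, then every 6 cycles). Leukemia was followed by blood and marrow each cycle. Treatment lasted up to two years.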
# [7] = system: serum cytokines (IL-10, IL-12p70, IL-6, MCP-1, M-CSF); assay: Pharmacodynamics: serum cytokine analysis, fold change from Day 1; type: in vivo, human; settings: 14–15 Days from C1; N=12
# [8] = patient 2, Osteosarcoma, dose level 1
# [9] = patient 3, Ewing Sarcoma, dose level 1
# [10] = patient 4, NF1 plexiform neurofibroma, dose level 1
# [11] = patient 5, NF1 plexiform neurofibroma, dose level 2
# [12] = patient 6, NF1 plexiform neurofibroma, dose level 2
# [13] = patient 7, Central Nervous System PNET, dose level 2
# [14] = patient 8, Primary brain tumor, dose level 2
# [15] = patient 9, NF1 malignant peripheral nerve sheath tumor, dose level 3
# [16] = patient 10, Osteosarcoma, dose level 3
# [17] = patient 11, Osteosarcoma, dose level 3
# [18] = patient 12, Embryonal rhabdomyosarcoma, dose level 3
# [19] = patient 13, Acute myeloid leukemia, dose level 3
# [20] = patient 14, Spindle cell carcinoma, dose level 3
# [21] = patient 15, Aneurysmal fibrous histiocytoma, dose level 3
# [22] = patient 16, Glioblastoma, dose level 3
smiles,measurement,setting,value
FC(F)(F)c1ccc(CNc2ccc(Cc3c[nH]c4ncc(Cl)cc34)cn2)cn1 [Pexidartinib],Liver toxicity in adult trials,[1],"idiosyncratic, serious (grade 4–5) liver toxicity was observed in a small subset of patients"
same,"Recommended phase II dose (RP2D), BSA based","[2]; human, in vivo, 28 days",800 mg/m^2/day
same,Dose-limiting toxicities (DLT),[2]; in vivo,No DLTs
same,Tolerability,"[2]; in vivo, po",well tolerated
same,Maximum tolerated dose (MTD),[2]; up to 800 mg/m^2/dose,not reached
same,"Change in CD14dimCD16+ nonclassical, pro-inflammatory monocytes",PBMC; C1,No significant changes
same,"CD11b+ cells in PBMC, median fold change (95% CI)","PBMC; C1 days 6–8, flow cytometry","0.47 (0.21, 1.31)"
same,Change in peripheral blood lymphocyte subset analysis,PBMC; during C1,no notable changes
same,RP2D based on body weight (population PK),Population PK modeling; body weight < 30 kg,400 mg daily
same,RP2D based on body weight (population PK),Population PK modeling; body weight ≥ 30 & < 40 kg,600 mg daily
same,RP2D based on body weight (population PK),Population PK modeling; body weight ≥ 40 kg,800 mg daily
same,AUC,"Population PK modeling; human, plasma, oral, 800 mg, Steady-state AUC, 5th to 95th percentile, adult TGCT patients receiving 800 mg daily",96 to 255 µg·h/mL
same,AUC0–24 dependence on dose,[3]; DL1 to DL3,rose with increasing dose
same,Cmax dependence on dose,[3]; DL1 to DL3,rose with increasing dose
same,"Accumulation ratio, median","[3]; day 15 vs day 1, DL3 (n=3)",1.22
same,Clearance from concentration x time curves,[3]; first day of dosing,slow clearance
same,PK dose linearity,[3]; over three DLs,linear
same,Drug levels in the cerebral spinal fluid,[4],low but detectable levels
same,Median terminal half-life,[5],16.8 h
same,"Sustained partial response, RECIST decrease in longest diameter of target lesion","[6]; 1 patient with peritoneal mesothelioma, 400 mg/m^2/day DL",67%
same,"Stable disease, number of patients",[6]; 16 patients enrolled,three
same,Median number of treatment cycles received,"[6]; 16 patients, 1 C = 28 days",1 C
same,Duration of stable disease prior to disease progression,"[6]; one patient with metastatic, rapidly progressive osteosarcoma, 1 C = 28 days",4 C
same,Reason Off Treatment,"[6]; patient 1, Peritoneal mesothelioma, dose level 1",Remains on Study
same,Reason Off Treatment,[6]; [8],Progressive Disease
same,Time-point Off Treatment,[6]; [8],Cycle 1 Day 23
same,Reason Off Treatment,[6]; [9],Progressive Disease
same,Time-point Off Treatment,[6]; [9],Cycle 1 Day 28
same,Reason Off Treatment,[6]; [10],Best Interest of Patient
same,Time-point Off Treatment,[6]; [10],After Cycle 4
same,Reason Off Treatment,[6]; [11],Withdrawal of Consent
same,Time-point Off Treatment,[6]; [11],After Cycle 1 (took 23 doses)
same,Reason Off Treatment,[6]; [12],Best Interest of Patient
same,Time-point Off Treatment,[6]; [12],After Cycle 6
same,Reason Off Treatment,[6]; [13],Progressive Disease
same,Time-point Off Treatment,[6]; [13],After Cycle 1
same,Reason Off Treatment,[6]; [14],Progressive Disease
same,Time-point Off Treatment,[6]; [14],After Cycle 1
same,Reason Off Treatment,[6]; [15],Progressive Disease
same,Time-point Off Treatment,[6]; [15],Cycle 2 Day 28
same,Reason Off Treatment,[6]; [16],Progressive Disease
same,Time-point Off Treatment,[6]; [16],Cycle 4 Day 6
same,Reason Off Treatment,[6]; [17],Progressive Disease
same,Time-point Off Treatment,[6]; [17],Cycle 3 Day 1
same,Reason Off Treatment,[6]; [18],Progressive Disease
same,Time-point Off Treatment,[6]; [18],Cycle 1 Day 12
same,Reason Off Treatment,[6]; [19],Progressive Disease
same,Time-point Off Treatment,[6]; [19],Cycle 1 Day 15
same,Reason Off Treatment,[6]; [20],Progressive Disease
same,Time-point Off Treatment,[6]; [20],Cycle 1 Day 23
same,Reason Off Treatment,[6]; [21],Progressive Disease
same,Time-point Off Treatment,[6]; [21],Cycle 3 Day 16
same,Reason Off Treatment,[6]; [22],Progressive Disease
same,Time-point Off Treatment,[6]; [22],Cycle 2 Day 5
same,"IL-6 serum, Med. Fold Change (95% CI) from Day 1",[7],"0.91 (0.78, 1.34)"
same,"IL-10 serum, Med. Fold Change (95% CI) from Day 1",[7],"1.25 (1.11, 1.44)"
